Source: PubChem
NPY-Y1 antag: antagonists of human neuropeptide Y receptor Y1; P25929; HEK293-CNG Y1 cells, membrane potential fluorescence; NPY at EC95, then isoproterenol; inhibition, % at 3.6 µM; 200,000 compounds, 1% hits; AID 1040;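 active = inhibition above the campaign mean inhibition of all tested compounds plus 3 SD, cut at about 20% in these data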;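 note: 0% = DMSO wells given NPY plus isoproterenol and 100% = isoproterenol alone without NPY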
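System: HEK293 cells with Y1 receptor plus CNG channel / Probe or stimulus: NPY 25 nM then isoproterenol 1 µM plus Ro 20-1724 25 µM / Compound: one concentration, 3.6 µM, in 0.4% DMSO / Schedule: compound incubation 1 h at room temperature, readout 45 min post-stimulation / Measured by: membrane potential fluorescence / Read-out: % inhibition of NPY effect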
EP2 modulator: EP2 receptor (human) modulation; P43116; EP2-expressing cells, cAMP HTRF FRET, PGE2 co-stimulation; induction, % at 25 µM; 260,000 compounds, 0.83% hits;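 active = compounds whose cAMP rise, as percent of the full-agonist control response, exceeds 60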;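 note: rat C6 glioma line stably carrying human EP2 under a CMV promoter; the protocol text gives 20 µM as final concentration; 100% = response of wells given 1 µM PGE2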
Target sequence (P43116 whole entry, looked up): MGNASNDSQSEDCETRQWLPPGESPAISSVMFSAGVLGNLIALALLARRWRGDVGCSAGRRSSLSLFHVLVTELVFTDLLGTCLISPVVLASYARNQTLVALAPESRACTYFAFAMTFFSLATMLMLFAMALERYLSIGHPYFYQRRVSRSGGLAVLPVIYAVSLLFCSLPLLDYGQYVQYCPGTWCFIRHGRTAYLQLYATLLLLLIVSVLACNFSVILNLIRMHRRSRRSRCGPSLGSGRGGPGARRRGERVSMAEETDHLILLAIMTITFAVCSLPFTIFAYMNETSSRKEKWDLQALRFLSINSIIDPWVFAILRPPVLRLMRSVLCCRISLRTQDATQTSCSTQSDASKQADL
NPY1 pot ag: potentiators or agonists of human neuropeptide Y receptor Y1; NPY-Y1 expressing cells, potentiator/agonist activation; activation, % at 3.6 µM; 220,000 compounds, 0.37% hits; AID 1304; in the data active = activation above about 33%, passing the limit was not always enough;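 note: cells stimulated with NPY at EC10 then isoproterenol at EC100; 0% = low agonist plus stimulus and 100% = saturating agonist plus stimulus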
NPY-Y2 antag: NPY-Y2 (human) receptor antagonism; P49146; NPY-Y2 expressing cells, antagonist mode; inhibition, % at 2.7 µM; 140,000 compounds, 0.99% hits; AID 793; in the data active = inhibition above about 17%;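 note: 0% = vehicle with agonist challenge and 100% = reference antagonist with challenge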
PGE2 EP2 inh: EP2 receptor (human) inhibition; P43116; C6 glioma cells expressing human EP2, cAMP TR-FRET; cells stimulated with saturating PGE2; inhibition, % at 25 µM; 260,000 compounds, 0.52% hits; AID 1422;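 active = percent inhibition above 40 after rounding to a whole number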;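 note: rat C6 glioma host cells with rolipram phosphodiesterase inhibitor present; the protocol text gives 20 µM as final concentration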
NPY-Y2 PAM-ag: human NPY-Y2 potentiation or agonism, primary screen; AID 1359; 220,000 compounds, 0.45% hits; activation, % at 3.6 µM; P49146; cells expressing NPY-Y2, potentiator/agonist read-out; in the data active = activation above about 27%;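 note: cells stimulated with NPY near EC25 plus isoproterenol at EC100; 0% = vehicle plus submaximal agonist and 100% = vehicle plus saturating agonist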
Active calls of the source: *; / = no result shown. This is a sample that favours compounds with a hit; in the whole collection about 2.8% have one here.

SMILES	NPY-Y1 antag	EP2 modulator	NPY1 pot ag	NPY-Y2 antag	PGE2 EP2 inh	NPY-Y2 PAM-ag
CN(C)/C=C(/C(=O)c1ccccc1Cl)S(=O)(=O)c1ccccc1	39*	/	-9	3	7	-17
COC(=O)CCCCCCCCC(=O)Nc1nc2ccccc2s1	4	-5	16	8	11	0
CN1CCN(C(=O)/C(=C/c2ccccc2)c2ccccc2)CC1	1	7	11	-2	6	0
Cc1ccccc1/C=C\c1nc2ccccc2c(=O)n1Cc1ccccc1	13	63*	-10	12	10	-19
O=C(CSc1ncnc2c1oc1ccccc12)Nc1ccc2c(c1)OCCO2	0	21	-42	3	6	9
CCCCCCOc1ccc(/C(N)=N/O)cc1	-11	12	84*	3	12	99*
CC(C)c1cc(C(=O)N[C@@H](Cn2nc(-c3cccs3)ccc2=O)C(C)C)on1	/	-35	/	/	8	/
COC(=O)c1ccc(CCc2cc(O)ccc2O)cc1	/	-5	/	/	47*	/
Cc1ccc(F)cc1CNC(=O)c1cc(COc2ccc3ncccc3c2)on1	0	-44	4	/	4	23
CCN(Cc1ccco1)C(=O)Cn1nc2c3c(C)c(C)sc3nc(C)n2c1=O	/	-28	/	/	4	/
Cc1ccc2c(c1)C(c1ccc([N+](=O)[O-])cc1)=NNC(c1ccc(Br)cc1)=N2	25*	3	-2	17*	8	8
CC1CCCC(NC(=O)C2c3ccccc3C(=O)N2Cc2cccs2)C1C (configuration not stated)	35*	25	-18	25*	9	-23
CCOc1ccc(-n2c(SCc3ccc(C#N)cc3)nnc2-c2cccnc2)cc1	45*	16	-17	26*	5	-11
CCOc1ccccc1CN(CCc1ccc2c(c1)OCO2)Cc1ccccn1	30*	49	-24	15	17	-8
O=C(CSc1nnc2c3c4c(sc3nc(C3CC3)n12)CCCC4)Nc1cccc(F)c1	/	-2	/	/	7	/
O=C(CCCOc1ccc(Cl)cc1Cl)N1CCCc2ccccc21	13	22	-1	16	12	-14
CC(=O)ONC(=Nc1ccccc1)c1nonc1N	/	-25	17	/	6	-27
Cc1nnc2n(Cc3ccccc3)c(=O)c3c4c(sc3n12)COC(C(C)C)C4 (configuration not stated)	0	64*	-3	2	13	15
CN(Cc1ccccc1)Cc1nc2c(c(=O)n(C)c(=O)n2C)n1CCc1ccccc1	22*	/	-36	23*	/	-7
CCCC(=O)Nc1cccc(NC(=O)c2ccc([N+](=O)[O-])o2)c1	/	-100	/	/	42*	/
O=C(c1ccc(F)cc1)N(NC(=O)C(O)(c1ccccc1)c1ccccc1)c1ccccc1	49*	20	-56	30*	11	-3
Cc1nnc(SCC(=O)n2c3c(c4ccccc42)CCCC3)s1	10	64*	-22	2	10	-4
COC(=O)c1cc(S(=O)(=O)n2nc(C)c(Br)c2C)c(Cl)cc1Cl	-6	9	52*	4	17	34*
CN(c1ccccc1C(=O)NC1CCCCC1)S(=O)(=O)c1ccccc1	20*	-29	-5	/	7	-17
CCCC(=O)Nc1sc(C(=O)OC)c(C)c1C#N	/	-6	/	/	12	/
SMILES	NPY-Y1 antag	EP2 modulator	NPY1 pot ag	NPY-Y2 antag	PGE2 EP2 inh	NPY-Y2 PAM-ag
CCN(CC)S(=O)(=O)c1cccc(-c2nnc(SCC(=O)c3cc(C)n(C)c3C)o2)c1	-1	20	-12	2	6	12
CCOC(=O)c1ccc2nc(NC(=O)c3cc(N)cc(N)c3)sc2c1	/	-92	/	/	12	/
COC(=O)c1c(NC(=S)NC(=O)c2cccnc2)sc2c1CCCC2	/	-16	/	/	6	/
CCN(CC)c1ccc(/C=C2\C(=O)NC(=O)N(c3ccc(OC)cc3)C2=O)o1	/	-69	/	/	12	/
O=C(CN1CCC(O)(c2ccccn2)CC1)Nc1ccc2c(c1)CCC2	/	-34	/	/	10	/
Cc1[nH]nc(-c2ccc(O)cc2O)c1-c1ccc(Cl)cc1	-12	-23	21	-1	7	48*
CCOc1cccc(C(=O)Nc2ccccc2N2CCN(C(=O)C(C)C)CC2)c1	21*	20	-9	21*	6	-10
